Data published in ChEMBL document CHEMBL2346560, “Structure and function of a potent lipopolysaccharide-binding antimicrobial and anti-inflammatory peptide” (J Med Chem, 2013).
Values after ≈ are worked out from the molar mass of the structure shown. Active and inactive are the calls of the source. No cut-off for these calls is given here. Bridge positions count the residues as written; N and C are the ends. Peptide text beside a SMILES is read from it.

How the values were obtained:
Escherichia coli [1] = assay: Bactericidal activity against Escherichia coli ATCC 25922 at MIC after 20 mins by colony counting assay (reference value: 79.3 CFU); type: functional
Pseudomonas aeruginosa [2] = assay: Antibacterial activity against ampicillin, benzylpencillin-resistant Pseudomonas aeruginosa 08031205 after 16 hrs by broth dilution method; type: functional; conditions: Pseudomonas aeruginosa, 08031205, 16 h
How it was run: (§1)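 MIC read-out, reported in µg/mL with µM equivalents. Each value is the mean of three independent experiments, each run in duplicate.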

RAW264.7 [3] = assay: Antiinflammatory activity in mouse RAW264.7 cells assessed as inhibition of LPS-induced NO production at 10 ug/mL after 24 hrs by spectrophotometric analysis relative to control; type: functional; conditions: RAW264.7, 24 h
How it was run: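 RAW 264.7 cells (1 × 10^7) in RPMI-1640 with 10% FBS and penicillin/streptomycin were treated with peptide (2.5, 5, 10, 20 µg/mL) with or without LPS (E. coli 055:B5, 100 ng/mL) for 24 h. Medium nitrite was measured with Griess reagent at A540 against a NaNO2 standard curve. Control was LPS alone. Mean ± SEM of three separate experiments.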

RAW264.7 [4] = assay: Cytotoxicity against mouse RAW264.7 cells at <25 ug/mL after 24 hrs by MTT assay; type: cell-based; conditions: raw264.7, 24 h
RAW264.7 [5] = assay: Antiinflammatory activity in mouse RAW264.7 cells assessed as inhibition of LPS-induced TLR4 expression preincubated for 1 hr prior to LPS-challenge measured after 3 hrs by Western blotting analysis; type: functional, cell-based
How it was run: (§2)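 RAW 264.7 cells (1 × 10^6/well) were serum-starved in RPMI-1640 for 16 h. They were pretreated with peptide (0, 5, 10, 20 µg/mL) for 1 h, then given LPS (E. coli 055:B5, 0 or 100 ng/mL) for 3 h. Cells were washed in ice-cold PBS, and cytoplasmic or nuclear fractions were blotted for TLR4, JNK, NF-κB p65 and β-actin. Control was LPS alone.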

Escherichia coli [6] = assay: Antibacterial activity against Escherichia coli ATCC 25922 treated with PBS after 16 hrs by broth dilution method; type: functional; conditions: ATCC 25922, 16 h
How it was run: (§3)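 Salt sensitivity of the MIC. Peptide was tested in water, NaCl, CaCl2, MgCl2 or PBS (Na2HPO4-NaH2PO4, pH 7.4), with every salt at 150 mM. Values are means of three independent experiments, each run in duplicate.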

Staphylococcus aureus [7] = assay: Antibacterial activity against Staphylococcus aureus ATCC 2592 treated with NaCl after 16 hrs by broth dilution method; type: functional; conditions: ATCC 2592, 16 h; how it was run: as §3
Candida albicans [8] = assay: Antifungal activity against Candida albicans ATCC 2002 after 16 hrs by broth dilution method; type: functional; conditions: ATCC 2002, 16 h; how it was run: as §1
RAW264.7 [9] = assay: Antiinflammatory activity in mouse RAW264.7 cells assessed as inhibition of LPS-induced JNK2 expression at 10 to 20 ug/mL preincubated for 1 hr prior to LPS-challenge measured after 3 hrs by Western blotting analysis; type: functional, cell-based; how it was run: as §2
[10] = Toxicity in human RBC assessed as induction of hemolysis after 30 mins; type: cell-based; conditions: erythrocyte, 0.5 h
How it was run: (§4)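 Human red blood cells incubated with peptide. Hemoglobin release read as absorbance at 540 nm and expressed against 1% Triton X-100 as positive control.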

Candida albicans [11] = assay: Antifungal activity against Candida albicans ATCC 2002 treated with CaCl2 after 16 hrs by broth dilution method; type: functional; conditions: ATCC 2002, 16 h; how it was run: as §3
Pseudomonas aeruginosa [12] = assay: Antibacterial activity against Pseudomonas aeruginosa ATCC 27853 treated with water after 16 hrs by broth dilution method; type: functional; conditions: ATCC 27853, 16 h; how it was run: as §3
Escherichia coli [13] = assay: Bactericidal activity against Escherichia coli ATCC 25922 at 5 times MIC after 20 mins by colony counting assay (reference value: 79.3 CFU); type: functional
[14] = Toxicity in human RBC assessed as induction of hemolysis at 12.5 ug/mL after 30 mins relative to control; type: cell-based, Erythrocyte; conditions: red blood cells (RBC), read-out: Activity; how it was run: as §4
Escherichia coli [15] = assay: Antibacterial activity against Escherichia coli ATCC 25922 after 16 hrs by broth dilution method; type: functional; conditions: ATCC 25922, 16 h; how it was run: as §1
Staphylococcus aureus [16] = assay: Antibacterial activity against Staphylococcus aureus ATCC 2592 treated with CaCl2 after 16 hrs by broth dilution method; type: functional; conditions: ATCC 2592, 16 h; how it was run: as §3
RAW264.7 [17] = assay: Antiinflammatory activity in mouse RAW264.7 cells assessed as inhibition of LPS-induced IL6 production at 20 ug/mL after 24 hrs by ELISA relative to control; type: functional; conditions: RAW264.7, 24 h
How it was run: (§5)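 RAW 264.7 cells (2 × 10^5) were plated and allowed to adhere. They were given peptide (2.5, 5, 10, 20 µg/mL) with or without LPS (E. coli 055:B5, 20 ng/mL) for 24 h. Supernatant TNF-α, IL-6 and MCP-1 were measured by ELISA at A450. Controls were LPS alone and untreated cells. Mean ± SEM of three separate experiments.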

Escherichia coli [18] = assay: Bactericidal activity against Escherichia coli ATCC 25922 at 5 times MIC after 5 mins by colony counting assay (reference value: 47.7 CFU); type: functional
RAW264.7 [19] = assay: Antiinflammatory activity in mouse RAW264.7 cells assessed as inhibition of LPS-induced JNK1 expression preincubated for 1 hr prior to LPS-challenge measured after 3 hrs by Western blotting analysis; type: functional, cell-based; how it was run: as §2
Escherichia coli [20] = assay: Antibacterial activity against Escherichia coli ATCC 25922 treated with MgCl2 after 16 hrs by broth dilution method; type: functional; conditions: ATCC 25922, 16 h; how it was run: as §3
Pseudomonas aeruginosa [21] = assay: Antibacterial activity against ampicillin, benzylpencillin-resistant Pseudomonas aeruginosa 08031014 after 16 hrs by broth dilution method; type: functional; conditions: Pseudomonas aeruginosa, 08031014, 16 h; how it was run: as §1
Candida albicans [22] = assay: Antifungal activity against ampicillin, benzylpencillin-resistant Candida albicans 08030809 after 16 hrs by broth dilution method; type: functional; conditions: Candida albicans, 08030809, 16 h; how it was run: as §1
RAW264.7 [23] = assay: Antiinflammatory activity in mouse RAW264.7 cells assessed as inhibition of LPS-induced NFkappaB translocation from cytoplasm to nucleus preincubated for 1 hr prior to LPS-challenge measured after 3 hrs by Western blotting analysis; type: functional, cell-based; how it was run: as §2
Escherichia coli [24] = assay: Bactericidal activity against Escherichia coli ATCC 25922 at 10 times MIC after 20 mins by colony counting assay (reference value: 79.3 CFU); type: functional
RAW264.7 [25] = assay: Antiinflammatory activity in mouse RAW264.7 cells assessed as inhibition of LPS-induced MCP1 production after 24 hrs by ELISA; type: functional, cell-based; how it was run: as §5
Escherichia coli [26] = assay: Antibacterial activity against Escherichia coli 08A852 assessed as plasma membrane rupture after 30 mins by scanning electron microscopic analysis; type: functional, organism-based
How it was run: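 E. coli (about 2 × 10^7 CFU/mL) was exposed to peptide at 1 × MIC, 37 °C, 30 min, beside an untreated control. Cells were pelleted, fixed in 2.5% buffered glutaraldehyde (4 °C, 2 h), post-fixed in 1% osmium tetroxide (2 h), dehydrated through graded ethanol, frozen in tert-butyl alcohol and vacuum-dried, then imaged by SEM.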

RAW264.7 [27] = assay: Antiinflammatory activity in mouse RAW264.7 cells assessed as inhibition of LPS-induced TLR4 expression at 20 ug/mL preincubated for 1 hr prior to LPS-challenge measured after 3 hrs by Western blotting analysis relative to LPS-treated control; type: functional; how it was run: as §2
Escherichia coli [28] = assay: Bactericidal activity against Escherichia coli ATCC 25922 at 5 times MIC after 40 mins by colony counting assay (reference value: 131.7 CFU); type: functional
Candida albicans [29] = assay: Antifungal activity against Candida albicans ATCC 2002 treated with water after 16 hrs by broth dilution method; type: functional; conditions: ATCC 2002, 16 h; how it was run: as §3

CC[C@H](C)[C@H](NC(=O)[C@H](Cc1cnc[nH]1)NC(=O)[C@H](CO)NC(=O)[C@@H](NC(=O)[C@@H](NC(=O)[C@@H](NC(=O)[C@@H](NC(=O)[C@H](CCCNC(=N)N)NC(=O)[C@H](CC(C)C)NC(=O)[C@H](CCCCN)NC(=O)[C@H](CCC(=O)O)NC(=O)[C@H](CCCCN)NC(=O)[C@H](CC(C)C)NC(=O)[C@H](CCCCN)NC(=O)[C@@H]1CSSC[C@H](NC(=O)[C@H](CCCCN)NC(=O)[C@@H](N)CCCNC(=N)N)C(=O)N[C@@H](CC(N)=O)C(=O)N[C@@H](Cc2ccccc2)C(=O)N[C@@H](CC(C)C)C(=O)N1)[C@@H](C)O)C(C)C)[C@@H](C)CC)[C@@H](C)O)C(=O)N[C@@H](CC(=O)O)C(=O)N[C@@H](CCCCN)C(=O)N[C@H](C(=O)N[C@@H](CC(C)C)C(=O)N[C@@H](CCCNC(=N)N)C(=O)N1CCC[C@H]1C(=O)N[C@@H](CCC(N)=O)C(=O)NCC(=O)O)C(C)C (H-RKCNFLCKLKEKLRTVITSHIDKVLRPQG-OH; disulfide 3-7)
CFU (Escherichia coli [1]): 11.3 | MIC (Pseudomonas aeruginosa [2]): 2.74 µM (≈ 9.38 µg/mL) | inhibition at 10 µg/mL (RAW264.7 [3]): 50% | Activity (RAW264.7 [4]): Non-toxic | inhibition (RAW264.7 [5]): Dose-dependent effect | MIC (Escherichia coli [6]): 2.35 µg/mL (≈ 0.686 µM) | MIC (Staphylococcus aureus [7]): 4.69 µg/mL (≈ 1.37 µM) | MIC (Candida albicans [8]): 1.37 µM (≈ 4.69 µg/mL) | inhibition (RAW264.7 [9]): Active | Activity [10]: Dose-dependent effect | MIC (Candida albicans [11]): 2.35 µg/mL (≈ 0.686 µM) | MIC (Pseudomonas aeruginosa [12]): 18.8 µg/mL (≈ 5.48 µM) | CFU (Escherichia coli [13]): 0 | hemolysis at 0.5 h, 12.5 ug/mL [14]: 2.5% | MIC (Escherichia coli [15]): 1.37 µM (≈ 4.69 µg/mL) | MIC (Staphylococcus aureus [16]): 4.69 µg/mL (≈ 1.37 µM) | inhibition at 20 µg/mL (RAW264.7 [17]): 86% | CFU (Escherichia coli [18]): 29.7 | inhibition (RAW264.7 [19]): Dose-dependent effect | MIC (Escherichia coli [20]): 2.35 µg/mL (≈ 0.686 µM) | MIC (Pseudomonas aeruginosa [21]): 10.9 µM (≈ 37.5 µg/mL) | MIC (Candida albicans [22]): 1.37 µM (≈ 4.69 µg/mL) | inhibition (RAW264.7 [23]): Dose-dependent effect | CFU (Escherichia coli [24]): 0 | inhibition (RAW264.7 [25]): Dose-dependent effect | Activity (Escherichia coli [26]): Active | inhibition at 20 µg/mL (RAW264.7 [27]): 85% | CFU (Escherichia coli [28]): 0 | MIC (Candida albicans [29]): 4.69 µg/mL (≈ 1.37 µM)
